In ChEMBL document CHEMBL3763017, “Synthesis and evaluation of dual antiplatelet activity of bispidine derivatives of N-substituted pyroglutamic acids” (Eur J Med Chem, 2016):
Activity calls are given as the source filed them. The rule behind the calls is not given here.

Legend:
[1] = Antiplatelet activity in human platelet rich plasma assessed as inhibition of collagen-induced platelet aggregation at 30 uM preincubated for 5 mins followed by collagen stimulation by turbidimetry; type: functional
In short: (§1)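 Human PRP (1×10^8 platelets/ml) from healthy-donor blood spun at 1000 rpm for 10 min. Pre-treated 5 min with compound or 0.4% DMSO vehicle, then agonist added at 37 °C. Light-transmission aggregometry run at least 5–10 min; % aggregation calculated. Single-point screens at 30 μM, n = 3; mean ± SEM.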

Mus musculus [2] = assay: Antithrombotic activity in Swiss albino mouse assessed as protection against collagen-epinephrine induced pulmonary thromboembolism at 30 umol/kg, po after 1 hr; type: functional
In short: (§2)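 Male Swiss albino mice (18–22 g) dosed orally in 0.5% carboxymethyl cellulose 1, 2, 4, 6, 12 or 24 h before challenge. Collagen (150 μg/ml) plus adrenaline (50 μg/ml) injected into the tail vein. Dead or hind-limb-paralysed mice counted over 15 min and expressed as % protection. Ten mice per drug group, five for vehicle.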

[3] = Antiplatelet activity in human platelet rich plasma assessed as inhibition of U46619-induced platelet aggregation at 30 uM preincubated for 5 mins followed by U46619 stimulation by turbidimetry; type: functional; in short: as §1
Mus musculus [4] = assay: Antithrombotic activity in ferric chloride-induced Swiss albino mouse arterial thrombosis model assessed as time to occlusion at 170 umol/kg, po; type: functional, organism-based
Mus musculus [5] = assay: Antithrombotic activity in Swiss albino mouse assessed as protection against collagen-epinephrine induced pulmonary thromboembolism at 170 umol/kg, po measured upto 5 hrs; type: functional; in short: as §2
Mus musculus [6] = assay: Toxicity in Swiss albino mouse assessed as bleeding time at 170 umol/kg, po administered as single dose measured up to 24 hrs (reference value: 3.5 +/- 0.3 mins); type: organism-based; conditions: in vivo
Aorta = assay: Inhibition of U46619-induced vasocontraction in Sprague-Dawley rat thoracic aoritc rings at 100 nM (reference value: 89.8 +/- 8.5%); type: functional; design: scale not given: the % may be the effect or the level left

SMILES | inhibition at 30 µM [1] | Activity (Mus musculus [2]) | other results
Cc1ccc(CN2C(=O)CC[C@H]2C(=O)N2CC3CC(CN(C(=O)OC(C)(C)C)C3)C2)cc1 | 25% | 40% | –
CC(C)(C)OC(=O)N1CC2CC(C1)CN(C(=O)[C@@H]1CCC(=O)N1Cc1ccc(Cl)cc1)C2 | 6% | 30% | –
Cc1ccc(CN2C(=O)CC[C@H]2C(=O)N2CC3CC(C2)CN(S(=O)(=O)c2ccc(C)cc2)C3)cc1 | 37.5% | 40% | –
O=C([C@@H]1CCC(=O)N1Cc1c(Cl)cccc1Cl)N1CC2CC(CN(Cc3ccccc3)C2)C1 | 68% | 40% | inhibition at 30 µM [3]: 85%
Cc1ccc(S(=O)(=O)N2CC3CC(CN(C(=O)[C@@H]4CCC(=O)N4Cc4ccccc4Br)C3)C2)cc1 | 16.8% | 55% | –
Cc1ccc(CN2C(=O)CC[C@H]2C(=O)N2CC3CC(CN(Cc4ccc(Cl)cc4)C3)C2)cc1 | 67% | 35% | inhibition at 30 µM [3]: 81%
O=C([C@@H]1CCC(=O)N1Cc1ccc(Cl)cc1)N1CC2CC(CN(Cc3ccccc3)C2)C1 | 52% | 30% | inhibition at 30 µM [3]: 80%
CC(C)(C)OC(=O)N1CC2CC(C1)CN(C(=O)[C@@H]1CCC(=O)N1Cc1cccc3ccccc13)C2 | 11% | 30% | –
CC(C)(C)OC(=O)N1CC2CC(C1)CN(C(=O)[C@@H]1CCC(=O)N1Cc1c(Cl)cccc1Cl)C2 | 3% | 30% | –
O=C([C@@H]1CCC(=O)N1Cc1ccc(Br)cc1)N1CC2CC(CN(Cc3ccccc3)C2)C1 | 57% | 40% | –
CC(=O)Oc1ccccc1C(=O)O [ASPIRIN] | – | – | Activity (Mus musculus [4]): inactive; Activity (Mus musculus [5]): 40%; Time (Mus musculus [6]): 6.6 min
O=C([C@@H]1CCC(=O)N1S(=O)(=O)c1ccccc1)N1CC2CC(CN(Cc3ccccc3)C2)C1 | 29% | 30% | –
O=C(O)CCC/C=C\C[C@@H]1[C@H](CNNC(=O)Nc2ccccc2)[C@H]2CC[C@@H]1O2 | – | – | Activity (Aorta): 8.4%
